Converted amounts (≈) assume the structure as drawn.
Key:
Aspergillus niger = assay: Antifungal activity against Aspergillus niger MTCC 281 after 24 to 48 hrs by agar diffusion method; assay type: functional; conditions: for MIC: Aspergillus niger, MTCC 281
Outline: (§1)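 Fungi grown on potato dextrose agar slants at 27 ± 0.2 °C for 24–48 h until sporulation. Spores suspended in sterile water with 1% Tween-80 and counted by haemocytometer (10⁶ CFU/mL). 0.1 mL spread on 2% agar PDA plates and held at 27 °C for 12 h. Wells then received 0.1 mL of compound at graded concentrations for MIC. Plates refrigerated 20 min for diffusion, then incubated at 27 ± 0.2 °C for […]. Zone read in mm. 1% DMSO used as control.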

Candida albicans = assay: Antifungal activity against Candida albicans MTCC 183 after 24 to 48 hrs by agar diffusion method; assay type: functional; conditions: for MIC: Candida albicans, MTCC 183; outline: as §1
Staphylococcus aureus = assay: Antibacterial activity against Staphylococcus aureus MTCC 96 after 24 hrs by agar diffusion method; assay type: functional; conditions: for MIC: Staphylococcus aureus, MTCC 96, 24 h
Outline: (§2)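 Agar well diffusion following NCCLS. Bacteria kept on nutrient agar slants at 37 ± 0.5 °C for 24 h. Nutrient agar plates seeded with 0.1 mL of culture suspension in 0.85% sterile saline (10⁵ CFU/mL). Plates incubated at 37 ± 0.5 °C for 24 h. Zone of inhibition recorded in mm, and MIC noted. 1% DMSO used as control.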

Penicillium chrysogenum = assay: Antifungal activity against Penicillium chrysogenum MTCC 160 after 24 to 48 hrs by agar diffusion method; assay type: functional; conditions: for MIC: Penicillium chrysogenum, MTCC 160; outline: as §1
Bacillus subtilis = assay: Antibacterial activity against Bacillus subtilis MTCC 441 after 24 hrs by agar diffusion method; assay type: functional; conditions: for MIC: Bacillus subtilis, MTCC 441, 24 h; outline: as §2
Escherichia coli = assay: Antibacterial activity against Escherichia coli MTCC 2939 after 24 hrs by agar diffusion method; assay type: functional; conditions: for MIC: Escherichia coli, MTCC 2939, 24 h; outline: as §2
Fusarium verticillioides = assay: Antifungal activity against Fusarium moniliforme MTCC 156 after 24 to 48 hrs by agar diffusion method; assay type: functional; conditions: for MIC: Fusarium verticillioides, MTCC 156; outline: as §1
Trichoderma viride = assay: Antifungal activity against Trichoderma viride MTCC 167 after 24 to 48 hrs by agar diffusion method; assay type: functional; conditions: for MIC: Trichoderma viride, MTCC 167; outline: as §1
Salmonella enterica = assay: Antibacterial activity against Salmonella typhi MTCC 98 after 24 hrs by agar diffusion method; assay type: functional, Salmonella enterica subsp. enterica serovar Typhi; conditions: for MIC: Salmonella enterica, MTCC 98, 24 h
Outline: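 NCCLS agar diffusion. Strain kept on nutrient agar slant at 37 ± 0.5 °C for 24 h. Nutrient agar plates seeded with 0.1 mL of a 10⁵ CFU/mL suspension in sterile 0.85% saline. Plates incubated at 37 ± 0.5 °C for 24 h. Read-out: zone of inhibition (mm) and MIC.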

Row | SMILES | inhibition zone (IZ) (Aspergillus niger) [mm] | MIC (Aspergillus niger) [µg/mL] | MIC (Candida albicans) [µg/mL] | inhibition zone (IZ) (Staphylococcus aureus) [mm] | MIC (Staphylococcus aureus) [µg/mL] | inhibition zone (IZ) (Penicillium chrysogenum) [mm] | MIC (Penicillium chrysogenum) [µg/mL] | MIC (Bacillus subtilis) [µg/mL] | inhibition zone (IZ) (Escherichia coli) [mm] | MIC (Escherichia coli) [µg/mL] | inhibition zone (IZ) (Fusarium verticillioides) [mm] | MIC (Fusarium verticillioides) [µg/mL] | inhibition zone (IZ) (Trichoderma viride) [mm] | MIC (Trichoderma viride) [µg/mL] | inhibition zone (IZ) (Salmonella enterica) [mm] | MIC (Salmonella enterica) [µg/mL] | inhibition zone (IZ) (Candida albicans) [mm] | inhibition zone (IZ) (Bacillus subtilis) [mm]
1 | CCCCc1nc(Cl)c(C2CC(c3cc(Cl)c(C)cc3O)=NN2c2nc(-c3ccc(Cl)cc3)cs2)[nH]1 (configuration not stated) | 12 | 50 (≈ 89.1 µM) | > 100 | 12 | 50 (≈ 89.1 µM) | 13 | 25 (≈ 44.6 µM) | > 100 | 14 | 50 (≈ 89.1 µM) | 11 | 50 (≈ 89.1 µM) | 14 | 25 (≈ 44.6 µM) | 9 | 50 (≈ 89.1 µM) |  | 
2 | CCCCc1nc(Cl)c(C2CC(c3cc(C)cc(Br)c3O)=NN2c2nc(-c3ccc(Cl)cc3)cs2)[nH]1 (configuration not stated) | 10 | 50 (≈ 82.6 µM) | 25 (≈ 41.3 µM) | 12 | 50 (≈ 82.6 µM) | 13 | 50 (≈ 82.6 µM) | 50 (≈ 82.6 µM) | 16 | 25 (≈ 41.3 µM) | 9 | 50 (≈ 82.6 µM) | 14 | 25 (≈ 41.3 µM) | 12 | 50 (≈ 82.6 µM) | 12 | 14
3 | CCCCc1nc(Cl)c(C2CC(c3ccc(N)cc3)=NN2c2nc(-c3ccc(Cl)cc3)cs2)[nH]1 (configuration not stated) | 14 | 25 (≈ 48.9 µM) | > 100 | 10 | 50 (≈ 97.8 µM) | 10 | 50 (≈ 97.8 µM) | 50 (≈ 97.8 µM) | 12 | 50 (≈ 97.8 µM) |  | > 100 | 12 | 50 (≈ 97.8 µM) |  | > 100 |  | 8
4 | CCCCc1nc(Cl)c(C2CC(c3ccc(Cl)cc3)=NN2c2nc(-c3ccc(Cl)cc3)cs2)[nH]1 (configuration not stated) | 12 | 50 (≈ 94.2 µM) | 25 (≈ 47.1 µM) | 12 | 50 (≈ 94.2 µM) | 10 | 50 (≈ 94.2 µM) | 50 (≈ 94.2 µM) | 16 | 25 (≈ 47.1 µM) | 11 | 50 (≈ 94.2 µM) | 11 | 50 (≈ 94.2 µM) | 10 | 50 (≈ 94.2 µM) | 14 | 14
